Converted amounts (≈) assume the structure as drawn.
Legend:
[1] = test system: Human immunodeficiency virus 1; test: Antiviral activity against wild type HIV1 harboring reverse transcriptase Y181C mutant infected in human MT2 cells assessed as protection from virus-induced cytopathicity by MTT assay; assay type: functional, organism-based
[2] = test system: Human immunodeficiency virus 1; test: Antiviral activity against wild type HIV1 harboring reverse transcriptase K103N/Y181C mutant infected in human MT2 cells assessed as protection from virus-induced cytopathicity by MTT assay; assay type: functional, organism-based
[3] = Aqueous solubility of the compound at pH 6.5 after 48 hrs by shake-flask method; assay type: physicochemical
Procedure, shortened: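 Shake-flask method: excess solid stirred in Britton–Robinson buffer, pH 6.5, for 48 h at 25 °C. The supernatant was passed through a 0.2 μm filter and quantified by UV–vis spectrophotometry. Piroxicam served as the control.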

[4] = Cytotoxicity against human MT2 cells assessed as reduction in cell viability by MTT assay; assay type: cell-based
[5] = test system: Human immunodeficiency virus 1; test: Antiviral activity against wild type HIV1 3B infected in human MT2 cells assessed as protection from virus-induced cytopathicity by MTT assay; assay type: functional, organism-based; conditions: Human immunodeficiency virus 1, 3B
[6] = Human immunodeficiency virus 1, MT2, read-out: EC50

| Compound | EC50 [1, 6] | EC50 [2, 6] | solubility thermodynamic at 48 h [3] | CC50 [4] | EC50 [5] | EC50 ([1]; mt2) | EC50 ([2]; mt2) |
| --- | --- | --- | --- | --- | --- | --- | --- |
| N#C/C=C/c1cc(Cl)cc(Oc2ccc(Cl)cc2OCCn2ccc(=O)[nH]c2=O)c1 | 49 nM | 220 nM |  |  |  |  |  |
| N#C/C=C/c1cc(F)cc(Oc2ccc(F)cc2OCCn2ccc(=O)[nH]c2=O)c1 | 16 nM | 85 nM | 10.8 µg/mL (≈ 26.3 µM) |  |  |  |  |
| N#C/C=C/c1cc(Cl)cc(Oc2ccccc2OCCn2ccc(=O)[nH]c2=O)c1 | 46 nM | 24 nM | 510 µg/mL (≈ 1240 µM) | 18 µM | 0.31 nM |  |  |
| N#Cc1cc2c(Oc3ccccc3OCCn3ccc(=O)[nH]c3=O)cccc2[nH]1 | 38000 nM | 5500 nM |  | 72 µM | 56 nM |  |  |
| Cc1cc(Oc2ccccc2OCCn2ccc(=O)[nH]c2=O)c2cc(C#N)[nH]c2c1 |  | 800 nM |  | 1.2 µM | 10 nM | Not Active |  |
| N#Cc1cc2c(Oc3ccccc3OCCn3ccc(=O)[nH]c3=O)cc(Cl)cc2[nH]1 | 27000 nM | 2700 nM |  | 81 µM | 340 nM |  |  |
| N#Cc1cc2c(Oc3ccccc3OCCn3ccc(=O)[nH]c3=O)cccc2o1 |  | 420 nM |  | > 100 µM | 18 nM | Not Active |  |
| N#Cc1cc2c(Oc3ccccc3OCCn3ccc(=O)[nH]c3=O)cc(Cl)cc2o1 | 1900 nM | 260 nM |  | > 100 µM | 19 nM |  |  |
| N#Cc1cc2c(Oc3ccc(F)cc3OCCn3ccc(=O)[nH]c3=O)cccc2o1 | 3500 nM | 4000 nM |  | > 100 µM | 40 nM |  |  |
| N#Cc1cc2c(Oc3ccc(Cl)cc3OCCn3ccc(=O)[nH]c3=O)cccc2o1 |  |  |  | 7 µM | 7 nM | Not Active | Not Active |
| N#Cc1cc2c(Oc3ccccc3OCCn3ccc(=O)[nH]c3=O)cccn2c1 | 310 nM | 11 nM |  | > 100 µM | 0.38 nM |  |  |
| N#Cc1cc2c(Oc3ccccc3OCCn3ccc(=O)[nH]c3=O)cc(Cl)cn2c1 | 220 nM | 22 nM |  | 39 µM | 3.7 nM |  |  |
| N#Cc1cc2c(Oc3ccccc3OCCn3ccc(=O)[nH]c3=O)cc(F)cn2c1 | 170 nM | 68 nM |  | 40 µM | 0.7 nM |  |  |
| N#Cc1cc2c(Oc3ccc(F)cc3OCCn3ccc(=O)[nH]c3=O)cccn2c1 | 600 nM | 220 nM |  | 100 µM | 2.7 nM |  |  |
| N#Cc1cc2c(Oc3ccc(F)cc3OCCn3ccc(=O)[nH]c3=O)cc(F)cn2c1 | 250 nM | 10 nM | 43.8 µg/mL (≈ 103 µM) | 50 µM | 0.4 nM |  |  |
| N#Cc1cc2c(Oc3ccc(F)cc3OCCn3ccc(=O)[nH]c3=O)cc(Cl)cn2c1 | 160 nM | 110 nM |  | 15 µM | 2.5 nM |  |  |

| Compound | EC50 [1, 6] | EC50 [2, 6] | solubility thermodynamic at 48 h [3] | CC50 [4] | EC50 [5] | EC50 ([1]; mt2) | EC50 ([2]; mt2) |
| --- | --- | --- | --- | --- | --- | --- | --- |
| O=c1ccn(CCOc2ccccc2Oc2cccc3ccccc23)c(=O)[nH]1 | 5700 nM | 5000 nM |  | 80 µM | 60 nM |  |  |
| Cc1ccc2c(Oc3ccccc3OCCn3ccc(=O)[nH]c3=O)cccc2c1 | 12000 nM | 15000 nM |  | 40 µM | 250 nM |  |  |
| O=c1ccn(CCOc2ccccc2Oc2cccc3cc(Cl)ccc23)c(=O)[nH]1 | 1000 nM | 710 nM |  | > 100 µM | 14 nM |  |  |
| O=c1ccn(CCOc2ccccc2Oc2cc(Cl)cc3cc(Cl)ccc23)c(=O)[nH]1 | 430 nM | 520 nM |  | 45 µM | 38 nM |  |  |
| N#Cc1ccc2c(Oc3ccccc3OCCn3ccc(=O)[nH]c3=O)cccc2c1 | 19 nM | 15 nM | 4.3 µg/mL (≈ 10.8 µM) | > 100 µM | 0.53 nM |  |  |
| N#Cc1ccc2c(Oc3ccccc3OCCn3ccc(=O)[nH]c3=O)cc(Cl)cc2c1 | 13 nM | 7.5 nM |  | 24 µM | 2.2 nM |  |  |
| N#Cc1ccc2c(Oc3ccc(F)cc3OCCn3ccc(=O)[nH]c3=O)cc(Cl)cc2c1 | 5.3 nM | 46 nM |  | 16 µM | 4.5 nM |  |  |
| N#Cc1ccc2c(Oc3ccc(Cl)cc3OCCn3ccc(=O)[nH]c3=O)cc(Cl)cc2c1 | 49 nM | 250 nM |  | 20 µM | 11 nM |  |  |
| N#Cc1ccc2c(Oc3ccc(F)cc3OCCn3ccc(=O)[nH]c3=O)cccc2c1 | 10 nM | 48 nM |  | > 100 µM | 0.49 nM |  |  |
| N#Cc1ccc2c(Oc3ccc(Cl)cc3OCCn3ccc(=O)[nH]c3=O)cccc2c1 | 48 nM | 150 nM |  | > 100 µM | 1.5 nM |  |  |
| N#Cc1ccc2c(Oc3ccccc3OCCn3ccc(=O)[nH]c3=O)cc(F)cc2c1 | 8 nM | 6 nM |  | > 100 µM | 1.1 nM |  |  |
| N#Cc1ccc2c(Oc3ccc(F)cc3OCCn3ccc(=O)[nH]c3=O)cc(F)cc2c1 | 5.6 nM | 21 nM |  | > 100 µM | 1.9 nM |  |  |
| N#Cc1ccc2c(Oc3ccc(Cl)cc3OCCn3ccc(=O)[nH]c3=O)cc(F)cc2c1 | 32 nM | 150 nM |  | 18 µM | 5 nM |  |  |
| Cc1ccnc2c1NC(=O)c1cccnc1N2C1CC1 [NEVIRAPINE] |  |  |  | > 100 µM |  | Not Active | Not Active |
| CN1C(C(=O)Nc2ccccn2)=C(O)c2ccccc2S1(=O)=O [PIROXICAM] |  |  | 5 µg/mL (≈ 15.1 µM) |  |  |  |  |
